According to ChEMBL document CHEMBL1147465, “Nucleic acid-binding ligands identify new mechanisms to inhibit telomerase” (Bioorg Med Chem Lett, 2004):

Assays:
[1] = test system: Euplotes aediculatus; assay: Inhibition of purified telomerase of Euplotes aediculatus at 50 uM
Outline: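 Endogenous telomerase purified from E. aediculatus, tested in a direct activity assay with inhibitor at 50 µM.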

[2] = target: Telomerase reverse transcriptase (Homo sapiens) (UniProt O14746); assay: Inhibition of human telomerase before assembly using recombinant hTR and hTERT at 50 uM
Chain of Telomerase reverse transcriptase (Homo sapiens) (O14746 whole entry): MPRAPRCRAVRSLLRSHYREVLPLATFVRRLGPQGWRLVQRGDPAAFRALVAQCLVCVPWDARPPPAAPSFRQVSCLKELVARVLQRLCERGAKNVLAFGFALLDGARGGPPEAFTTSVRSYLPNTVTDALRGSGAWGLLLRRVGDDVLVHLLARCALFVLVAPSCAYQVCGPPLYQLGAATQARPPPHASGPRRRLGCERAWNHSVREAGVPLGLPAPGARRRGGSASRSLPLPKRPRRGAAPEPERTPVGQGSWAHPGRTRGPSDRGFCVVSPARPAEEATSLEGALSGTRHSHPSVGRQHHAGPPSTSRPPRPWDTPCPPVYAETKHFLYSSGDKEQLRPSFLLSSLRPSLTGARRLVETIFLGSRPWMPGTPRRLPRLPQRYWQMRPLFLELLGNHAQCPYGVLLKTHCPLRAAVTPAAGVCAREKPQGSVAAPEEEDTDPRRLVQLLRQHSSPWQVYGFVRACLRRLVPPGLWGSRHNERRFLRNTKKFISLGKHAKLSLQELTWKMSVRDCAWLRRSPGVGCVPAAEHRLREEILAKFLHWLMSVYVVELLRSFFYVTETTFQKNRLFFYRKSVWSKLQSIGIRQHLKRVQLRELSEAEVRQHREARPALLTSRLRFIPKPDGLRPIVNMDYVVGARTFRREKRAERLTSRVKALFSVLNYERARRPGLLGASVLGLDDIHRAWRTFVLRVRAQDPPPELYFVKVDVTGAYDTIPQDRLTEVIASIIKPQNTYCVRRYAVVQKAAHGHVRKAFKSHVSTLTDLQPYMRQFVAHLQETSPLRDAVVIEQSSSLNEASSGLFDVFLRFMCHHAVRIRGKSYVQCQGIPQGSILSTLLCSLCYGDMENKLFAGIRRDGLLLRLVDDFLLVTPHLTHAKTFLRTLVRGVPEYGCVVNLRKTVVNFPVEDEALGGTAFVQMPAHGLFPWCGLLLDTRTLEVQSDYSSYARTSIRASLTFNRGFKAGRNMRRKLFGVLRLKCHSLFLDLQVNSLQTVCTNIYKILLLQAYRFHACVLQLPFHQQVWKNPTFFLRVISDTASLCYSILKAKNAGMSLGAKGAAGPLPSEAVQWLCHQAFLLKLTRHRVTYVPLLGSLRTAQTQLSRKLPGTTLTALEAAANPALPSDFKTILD
Outline: (§1)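 Telomerase reconstituted from in vitro transcribed hTR and hTERT translated in vitro in rabbit reticulocyte lysate. Line 2: ligand added to hTR plus hTERT before a 90 min assembly incubation in lysate. Line 1: ligand added to telomerase already assembled in lysate.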

[3] = test system: Tetrahymena thermophila; assay: Inhibition of telomerase before assembly using recombinant Tetraymena thermophilia TR and TERT at 50 uM
[4] = test system: Tetrahymena thermophila; assay: Inhibition of telomerase after assembly using recombinant Tetraymena thermophilia TR and TERT at 50 uM
[5] = target: Telomerase reverse transcriptase (Homo sapiens) (UniProt O14746); assay: Inhibition of human telomerase after assembly using recombinant hTR and hTERT at 50 uM; outline: as §1

Compound	inhibition [1] [%]	inhibition [2] [%]	inhibition [3] [%]	inhibition [4] [%]	inhibition [5] [%]
Cn1cc(NC(=O)c2cc(NC(=O)c3cc(NC=O)cn3C)cn2C)cc1C(=O)NCCC(=N)N	75	10	0	0	–
CN1CCN(c2ccc3[nH]c(-c4ccc5[nH]c(-c6ccc(O)cc6)nc5c4)nc3c2)CC1	86	81	50	15	34
CN(C)[C@@H]1C(O)=C(C(N)=O)C(=O)[C@@]2(O)C(O)=C3C(=O)c4c(O)cccc4[C@@](C)(O)[C@H]3C[C@@H]12	0	10	0	0	–
Nc1ccc2cc3ccc(N)cc3nc2c1	52	95	90	90	90
N=C(N)c1ccc(-c2cc3ccc(C(=N)N)cc3[nH]2)cc1	0	90	70	70	72
CCN(CC)CCCC(C)Nc1c2ccc(Cl)cc2nc2ccc(OC)cc12 (centres undefined)	75	82	93	80	50
CN[C@@H]1[C@H](O)[C@H](NC)[C@H]2O[C@@]3(O)C(=O)C[C@@H](C)O[C@H]3O[C@@H]2[C@H]1O	0	0	0	0	–
NC[C@@H]1O[C@H](O[C@H]2[C@@H](O)[C@H](O[C@@H]3[C@@H](O)[C@H](N)C[C@H](N)[C@H]3O[C@H]3O[C@H](CO)[C@@H](O)[C@H](O)[C@H]3N)O[C@@H]2CO)[C@H](N)[C@@H](O)[C@@H]1O	0	60	0	0	29
GENTAMICIN	0	64	0	0	19
NC[C@@H]1O[C@H](O[C@H]2[C@@H](O)[C@H](O[C@@H]3[C@@H](O)[C@H](N)C[C@H](N)[C@H]3O[C@H]3O[C@H](CO)[C@@H](O)C[C@H]3N)O[C@@H]2CO)[C@H](N)[C@@H](O)[C@@H]1O[C@H]1O[C@H](CO)[C@@H](O)[C@H](O)[C@@H]1O	10	50	0	0	12
CN[C@@H]1C[C@H](N)[C@@H](O)[C@H](O[C@H]2O[C@H](CO)[C@H](O)[C@@H]3O[C@@]4(O[C@@H]23)O[C@H]([C@H](N)CO)[C@H](O)[C@H](O)[C@H]4O)[C@H]1O	0	0	0	0	–
CN[C@@H]1[C@@H](O[C@H]2O[C@H](CO)[C@@H](N)[C@H](O)[C@H]2O)OC2C[C@@H](N)[C@@H](O[C@H]3[C@H](O)[C@@H](O)[C@H](N)C[C@@H]3N)OC2[C@@H]1O (some centres undefined)	0	30	0	0	–
NCC[C@H](O)C(=O)N[C@@H]1C[C@H](N)[C@@H](O[C@H]2O[C@H](CN)[C@@H](O)[C@H](O)[C@H]2O)[C@H](O)[C@H]1O[C@H]1O[C@H](CO)[C@@H](O)[C@H](N)[C@H]1O	0	25	0	0	–
